Here are results for twelve molecules from ChEMBL document CHEMBL1155265, “Design, synthesis and in vitro antibacterial/antifungal evaluation of novel 1-ethyl-6-fluoro-1,4-dihydro-4-oxo-7(1-piperazinyl)quinoline-3-carboxylic acid derivatives” (2009).

Assay type in all cases: functional
One assay relates to Xanthomonas axonopodis. Nature of the assay: Antibacterial activity against Xanthomonas axonopodis at 50 mg/L after 24 hrs by agar well diffusion method. To be noted: read-out: DIZ. The method, boiled down:
(§1)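 Bacteria plated as 0.8 mL of 24-h-old inoculum mixed into 60 mL sterile molten agar cooled to 45 °C, poured into three dishes. Wells bored with centres at least 24 mm apart. Test sample at 50 mg/L in DMSO added to wells. DMSO served as negative control and agricultural streptomycin sulfate as positive control. Read-out was inhibition zone diameter (mm).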
For orientation: A growth-free zone around the sample is the usual read-out of agar diffusion tests.

Another assay deals with Bacillus subtilis. Nature of the assay: Antibacterial activity against Bacillus subtilis at 50 mg/L after 24 hrs by agar well diffusion method. To be noted: read-out: DIZ. The method, boiled down:
as §1

The next assay relates to Ralstonia solanacearum. Nature of the assay: Antibacterial activity against Ralstonia solanacearum at 50 mg/L after 24 hrs by agar well diffusion method. The note with it: read-out: DIZ.
The test system of a further assay is Fusarium graminearum. Nature of the assay: Antifungal activity against Gibberella zeae at 200 mg/L by plate growth rate method. To be noted: read-out: GI. The method, boiled down: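 Plate growth rate method: compound dissolved in DMSO, mixed into sterile PDA at 45 °C to 200 mg/L, plates poured. A 5 mm mycelium agar disc placed centrally; incubated at 28 °C in the dark until the untreated control covered the plate. Colony diameters measured; growth inhibition computed by Abbott's formula. Each compound tested three times.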

In the next assay the test system is Rhizoctonia solani. Nature of the assay: Antifungal activity against Rhizoctonia solani at 200 mg/L by plate growth rate method. To be noted: read-out: GI. Put shortly: (§2)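 Compound dissolved in DMSO and mixed into molten PDA at 45 °C at 200 mg/L, then plates allowed to set. A 5 mm mycelial agar disc was placed at the centre. Plates were incubated at 28 °C in the dark until the untreated control covered the plate. Colony diameters were measured and growth inhibition calculated by Abbott's formula. Each compound was tested three times.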

A further assay concerns Xanthomonas oryzae. Nature of the assay: Antibacterial activity against Xanthomonas oryzae at 50 mg/L after 24 hrs by agar well diffusion method. The note with it: read-out: DIZ.
A further assay deals with Erwinia. Nature of the assay: Antibacterial activity against Erwinia aroideae at 50 mg/L after 24 hrs by agar well diffusion method. The note with it: read-out: DIZ. The method, boiled down: as §1
In a further assay the test system is Cytospora mali. Nature of the assay: Antifungal activity against Valsa mali at 200 mg/L by plate growth rate method. The note with it: read-out: GI. Put shortly: as §2

Turning to `CCn1cc(C(=O)O)c(=O)c2cc(F)c(N3CCN(C(=O)c4cc5ccccc5o4)CC3)cc21`, the zone of inhibition at 50 µg/mL with Xanthomonas axonopodis stood at 8.66 mm; in the assay with Bacillus subtilis it was 11.2 mm; with Ralstonia solanacearum, 8.56 mm; in the assay with Xanthomonas oryzae, 8.35 mm; in the assay with Erwinia it was 11 mm. The inhibition of growth at 200 µg/mL was 7% in the assay with Fusarium graminearum, 17% in the assay on Rhizoctonia solani and 9% in the assay on Cytospora mali.
Regarding `CCn1cc(C(=O)O)c(=O)c2cc(F)c(N3CCN(C(=O)c4oc5ccccc5c4C)CC3)cc21`, the zone of inhibition at 50 µg/mL with Xanthomonas axonopodis came to 5.24 mm; in the assay with Bacillus subtilis, 6.99 mm; in the assay on Ralstonia solanacearum it was 3.56 mm; in the assay with Xanthomonas oryzae, 5.44 mm; with Erwinia, 5.94 mm. Further, the results for the inhibition of growth at 200 µg/mL in the assay on Fusarium graminearum, with Rhizoctonia solani and in the assay with Cytospora mali were 45%, 65% and 33%, respectively.
Regarding `CCn1cc(C(=O)O)c(=O)c2cc(F)c(N3CCN(C(=O)c4cc(C)oc4C)CC3)cc21`, the zone of inhibition at 50 µg/mL in the assay on Xanthomonas axonopodis amounted to 11.7 mm; with Bacillus subtilis, 15.7 mm; in the assay on Ralstonia solanacearum, 8.39 mm; in the assay with Xanthomonas oryzae, 18.1 mm; with Erwinia it was 11.7 mm. The inhibition of growth at 200 µg/mL turned out to be 25% in the assay with Fusarium graminearum, 16% with Rhizoctonia solani and 29% in the assay on Cytospora mali.
Turning to `CCn1cc(C(=O)O)c(=O)c2cc(F)c(N3CCN(C(=O)c4c(C)oc(C)c4C)CC3)cc21`, the zone of inhibition at 50 µg/mL in the assay on Xanthomonas axonopodis amounted to 11.1 mm; in the assay with Bacillus subtilis, 13.9 mm; in the assay with Ralstonia solanacearum, 5.31 mm; in the assay with Xanthomonas oryzae it was 12.7 mm; with Erwinia, 12.4 mm. In addition, the figures for the inhibition of growth at 200 µg/mL in the assay with Fusarium graminearum, with Rhizoctonia solani and with Cytospora mali were 24%, 65% and 40%, respectively.
`CCn1cc(C(=O)O)c(=O)c2cc(F)c(N3CCN(C(=O)/C=C/c4ccc(C)o4)CC3)cc21`: the zone of inhibition at 50 µg/mL in the assay with Xanthomonas axonopodis was found to be 10.2 mm; in the assay on Bacillus subtilis it was 17 mm; with Ralstonia solanacearum, 6.97 mm; with Xanthomonas oryzae it was 18.1 mm; in the assay on Erwinia it was 11.2 mm. Also, the inhibition of growth at 200 µg/mL in the assay with Fusarium graminearum was determined as 25%; with Rhizoctonia solani it was 83%; in the assay with Cytospora mali it was 25%.
As to `CCn1cc(C(=O)O)c(=O)c2cc(F)c(N3CCN(C(=O)c4ccco4)CC3)cc21`, the zone of inhibition at 50 µg/mL with Xanthomonas axonopodis is 15.5 mm; with Bacillus subtilis it was 22.5 mm; in the assay on Ralstonia solanacearum, 9.81 mm; in the assay with Xanthomonas oryzae, 22.9 mm; in the assay on Erwinia it was 13.8 mm. Besides, the inhibition of growth at 200 µg/mL came out at 7% in the assay with Fusarium graminearum, 14% in the assay on Rhizoctonia solani and 8% with Cytospora mali.
Take `CCn1cc(C(=O)O)c(=O)c2cc(F)c(N3CCN(C(=O)c4cccnc4)CC3)cc21`: the zone of inhibition at 50 µg/mL stood at 6.58 mm in the assay on Xanthomonas axonopodis; 8.74 mm in the assay on Bacillus subtilis; 1.06 mm in the assay on Ralstonia solanacearum; 7.94 mm in the assay on Xanthomonas oryzae; 9.19 mm in the assay on Erwinia. For the same molecule, the inhibition of growth at 200 µg/mL with Fusarium graminearum is 11%; in the assay on Rhizoctonia solani it was 12%; in the assay with Cytospora mali, 17%.
As to `CCn1cc(C(=O)O)c(=O)c2cc(F)c(N3CCN(C(=O)/C=C/c4ccco4)CC3)cc21`, the zone of inhibition at 50 µg/mL was 12.9 mm in the assay with Xanthomonas axonopodis; 19.4 mm in the assay on Bacillus subtilis; 5.72 mm with Ralstonia solanacearum; 15.3 mm in the assay with Xanthomonas oryzae; 14.9 mm with Erwinia. For the same molecule, the figures for the inhibition of growth at 200 µg/mL in the assay on Fusarium graminearum, with Rhizoctonia solani and in the assay with Cytospora mali were 8%, 20% and 7%, respectively.
For `CCn1cc(C(=O)O)c(=O)c2cc(F)c(N3CCN(C(=O)COc4ccccc4C)CC3)cc21`, the zone of inhibition at 50 µg/mL with Xanthomonas axonopodis amounted to 10.7 mm; in the assay with Bacillus subtilis, 15.3 mm; in the assay with Ralstonia solanacearum, 6.22 mm; with Xanthomonas oryzae, 14.2 mm; in the assay on Erwinia it was 13.4 mm. The inhibition of growth at 200 µg/mL in the assay with Fusarium graminearum worked out at 20%; in the assay on Rhizoctonia solani, 34%; with Cytospora mali, 19%.
For `CCn1cc(C(=O)O)c(=O)c2cc(F)c(N3CCN(C(=O)c4ccc(Br)o4)CC3)cc21`, the zone of inhibition at 50 µg/mL in the assay with Xanthomonas axonopodis came out at 12.1 mm; in the assay on Bacillus subtilis, 18.9 mm; with Ralstonia solanacearum, 6.72 mm; in the assay on Xanthomonas oryzae, 13 mm; in the assay on Erwinia it was 13.7 mm. Moreover, the inhibition of growth at 200 µg/mL in the assay on Fusarium graminearum turned out to be 26%; in the assay on Rhizoctonia solani, 47%; in the assay on Cytospora mali it was 27%.
Consider `CCn1cc(C(=O)O)c(=O)c2cc(F)c(N3CCN(C(=O)COc4ccccc4)CC3)cc21`, for which the zone of inhibition at 50 µg/mL in the assay on Xanthomonas axonopodis turned out to be 15 mm; in the assay on Bacillus subtilis, 17.3 mm; with Ralstonia solanacearum, 4.89 mm; with Xanthomonas oryzae, 15.3 mm; in the assay with Erwinia, 13.8 mm. Moreover, the inhibition of growth at 200 µg/mL in the assay with Fusarium graminearum was 17%; in the assay with Rhizoctonia solani it was 30%; with Cytospora mali, 8%.
In the case of `CCn1cc(C(=O)O)c(=O)c2cc(F)c(N3CCNCC3)cc21` [NORFLOXACIN], the zone of inhibition at 50 µg/mL with Xanthomonas axonopodis turned out to be 17.7 mm; with Bacillus subtilis, 30.5 mm; with Ralstonia solanacearum it was 19.3 mm; in the assay on Xanthomonas oryzae, 22.2 mm; with Erwinia, 21.5 mm. The inhibition of growth at 200 µg/mL amounted to 18% with Fusarium graminearum, 0% in the assay on Rhizoctonia solani and 27% in the assay with Cytospora mali.
